The text below walks through data of ChEMBL document CHEMBL1124897, “(1-Pyrenylmethyl)amino alcohols, a new class of antitumor DNA intercalators. Discovery and initial amine side chain structure-activity studies” (1990).

Assay [1] relates to P388. In words: In vivo antitumor activity against murine lymphocytic leukemia P388 measured as lethal dose […]. It is filed as functional, Mus musculus. More on the design: unit: mg/kg. The gist of the method:
(§1)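 Male CD2-F1 mice (20 ± 3 g) implanted ip with 1 × 10^6 viable P388 cells on day 0. Drug given ip as aqueous suspension or solution in 0.9% NaCl or 5% dextrose on days 1, 5 and 9, dosed per body weight in mg/kg. Several dose levels bracketing the LD20 were tested, six mice per dose. Deaths before the control median day of death were counted as drug toxicity.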

The test system of assay [2] is P388. In words: In vivo antitumor activity against murine lymphocytic leukemia P388 measured as optimal dose. The class given is functional, Mus musculus. The method in brief:
(§2)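 Male CD2-F1 mice (20 ± 3 g) implanted ip with 1 × 10^6 viable P388 cells on day 0. Compound given ip as aqueous suspension or solution in 0.9% NaCl or 5% dextrose on days 1, 5 and 9, dosed per mg/kg body weight. Several doses bracketing LD20 were tested, six mice per dose. %ILS was calculated from median day of death of treated versus control mice. Values are optimal from at least two experiments.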

Assay [3] concerns P388. The experiment in a line: In vivo antitumor activity against murine lymphocytic leukemia P388 measured as percent increase in life span. The class given is functional, Mus musculus. The gist of the method: as §1
Assay [4] relates to P388. The experiment in a line: In vivo antitumor activity against murine lymphocytic leukemia P388 measured as optimal dose which is the highest nontoxic dose. The class given is functional, Mus musculus.
For assay [5], the system named is P388. In words: In vivo antitumor activity against murine lymphocytic leukemia P388, measured as percent increase in life span. It is filed as functional, organism-based. Particulars: Mus musculus. The gist of the method: as §2

Activity calls are given as the source filed them. The rule behind the calls is not given here.

`CC(CO)NCc1ccc2ccc3cccc4ccc1c2c34.Cl` (stereo unspecified): the LD20 in assay [1] is 600. Further, the Optimal dose in assay [2] worked out at 220 mg/kg. For the same compound, the ILS (in general, the gain in survival time of treated over control animals, in per cent) in assay [3] was determined as 25%.

For `Cl.OCCNCCNCc1ccc2ccc3cccc4ccc1c2c34`, in assay [1], the LD20 stood at 200. Further, the Optimal dose in assay [4] is 134 mg/kg. In assay [5], the ILS result is “inactive”.

As for `Cl.c1ccc(CNCc2ccc3ccc4cccc5ccc2c3c45)cc1`, the LD20 in assay [1] is on record as 600. The same compound registered an Optimal dose in assay [4] of 900 mg/kg. The ILS result in assay [5] is “inactive”.

With `CC(O)CNCc1ccc2ccc3cccc4ccc1c2c34.Cl` (stereo unspecified), the LD20 in assay [1] came to 600. Further, in assay [2], the Optimal dose was determined as 300 mg/kg. Besides, the ILS in assay [3] was 28%.

Turning to `CC(C)OCCCNCc1ccc2ccc3cccc4ccc1c2c34.Cl`, the LD20 in assay [1] came out at 180. Also, the Optimal dose in assay [4] came to 120 mg/kg. For the same compound, the ILS result in assay [5] is “inactive”.

Turning to `Cl.N#CCCNCc1ccc2ccc3cccc4ccc1c2c34`, in assay [1], the LD20 is recorded as 300. The same compound displayed an Optimal dose in assay [4] of 300 mg/kg. Moreover, the ILS entry in assay [5] was “inactive”.

As for `CCOCC(CO)(CO)NCc1ccc2ccc3cccc4ccc1c2c34.Cl`, in assay [1], the LD20 was found to be 225. For the same compound, the Optimal dose in assay [2] turned out to be 168 mg/kg. In assay [3], this compound came in with an ILS of 30%.

With `CCC(O)CNCc1ccc2ccc3cccc4ccc1c2c34.Cl` (stereo unspecified), in assay [1], the LD20 was 225. The same compound had an Optimal dose in assay [4] of 225 mg/kg. Besides, the ILS entry in assay [5] was “inactive”.

In assay [1], `CC(O)CCNCc1ccc2ccc3cccc4ccc1c2c34.Cl` (stereo unspecified) yielded an LD20 of 168. In assay [4], this compound registered an Optimal dose of 168 mg/kg. Besides, the ILS result in assay [5] is “inactive”.

Compound `CC(C)C(CO)(CO)NCc1ccc2ccc3cccc4ccc1c2c34.Cl` registered an LD20 in assay [1] of 300. Moreover, in assay [2], the Optimal dose was 450 mg/kg. Moreover, the ILS in assay [3] is given as 55%.

In assay [1], `C=CCNCc1ccc2ccc3cccc4ccc1c2c34.Cl` had an LD20 of 369. In assay [4], this compound yielded an Optimal dose of 550 mg/kg. In addition, the ILS result in assay [5] was “inactive”.

In assay [1], `Cl.NCc1ccc2ccc3cccc4ccc1c2c34` had an LD20 of 130. The Optimal dose in assay [4] stood at 194 mg/kg. Further, in assay [5], the ILS entry is “inactive”.

The compound `CCN(CC)CCCC(C)NCc1ccc2ccc3cccc4ccc1c2c34.Cl` (stereo unspecified) gave an LD20 in assay [1] of 100. Moreover, the Optimal dose in assay [4] is 150 mg/kg. Moreover, the ILS result in assay [5] was “inactive”.

Compound `Cl.OCCCNCc1ccc2ccc3cccc4ccc1c2c34` registered an LD20 in assay [1] of 120. The Optimal dose in assay [4] was determined as 120 mg/kg. In assay [3], the increase in lifespan (ILS) was found to be 20%.

For the compound `CC(=O)OCC(C)(COC(C)=O)NCc1ccc2ccc3cccc4ccc1c2c34`, the LD20 in assay [1] came to 300. The compound further came in with an Optimal dose in assay [4] of 300 mg/kg. This compound showed an increase in life span (ILS) in assay [3] of 65%.

`NCCCCCCNCc1ccc2ccc3cccc4ccc1c2c34`: in assay [1], the LD20 is 75. Besides, in assay [4], the Optimal dose was found to be 75 mg/kg. Also, in assay [5], the ILS entry is “inactive”.

`Cl.OCCCCCNCc1ccc2ccc3cccc4ccc1c2c34` showed an LD20 in assay [1] of 196. Besides, the Optimal dose in assay [4] was determined as 131 mg/kg. Also, the ILS entry in assay [5] is “inactive”.

For `Cl.OC(CNCc1ccc2ccc3cccc4ccc1c2c34)c1ccccc1` (stereo unspecified), in assay [1], the LD20 was found to be 450. In assay [4], the Optimal dose turned out to be 450 mg/kg. Moreover, the ILS entry in assay [5] was “inactive”.

`CC1(C)OC[C@@H](O)[C@H](NCc2ccc3ccc4cccc5ccc2c3c45)CO1` yielded an LD20 in assay [1] of 675. In addition, the Optimal dose in assay [4] was found to be 1013 mg/kg. The ILS entry in assay [5] is “inactive”.

In assay [1], `CCCNCc1ccc2ccc3cccc4ccc1c2c34.Cl` came in with an LD20 of 150. In addition, the Optimal dose in assay [4] came out at 225 mg/kg. For the same compound, the ILS result in assay [5] is “inactive”.

In assay [1], `CC(C)CC(CO)NCc1ccc2ccc3cccc4ccc1c2c34.Cl` (stereo unspecified) yielded an LD20 of 675. The Optimal dose in assay [4] is 1012 mg/kg. Moreover, in assay [5], the ILS result is “inactive”.

For `CN(CCO)Cc1ccc2ccc3cccc4ccc1c2c34.Cl`, the LD20 in assay [1] stood at 366. In assay [4], this compound yielded an Optimal dose of 365 mg/kg. Moreover, the ILS result in assay [5] was “inactive”.

With `CCN(CC)CCNCc1ccc2ccc3cccc4ccc1c2c34.Cl`, the LD20 in assay [1] amounted to 120. This compound yielded an Optimal dose in assay [4] of 180 mg/kg. Moreover, the ILS result in assay [5] was “inactive”.

The compound `CN(C)CCCNCc1ccc2ccc3cccc4ccc1c2c34.Cl` displayed an LD20 in assay [1] of 85. In assay [4], this compound gave an Optimal dose of 127 mg/kg. The ILS result in assay [5] is “inactive”.

Consider `Cl.OCCN(CCO)Cc1ccc2ccc3cccc4ccc1c2c34`, for which the LD20 in assay [1] is given as 225. Further, the Optimal dose in assay [4] stood at 225 mg/kg. The ILS result in assay [5] was “inactive”.

For `Cl.NCCCN1CCN(CCCNCc2ccc3ccc4cccc5ccc2c3c45)CC1`, the LD20 in assay [1] worked out at 37. In assay [4], this compound displayed an Optimal dose of 37 mg/kg.

In turn, `CC(C)(CO)CCCNCc1ccc2ccc3cccc4ccc1c2c34.Cl` gave an LD20 in assay [1] of 215. In assay [4], this compound showed an Optimal dose of 215 mg/kg. Further, the ILS result in assay [5] is “inactive”.

Compound `CC(NCc1ccc2ccc3cccc4ccc1c2c34)C(O)c1ccccc1.Cl` (stereo unspecified) displayed an LD20 in assay [1] of 450. For the same compound, in assay [4], the Optimal dose was 675 mg/kg. Besides, the ILS entry in assay [5] was “inactive”.

The compound `Cl.NCCCCCNCc1ccc2ccc3cccc4ccc1c2c34` had an LD20 in assay [1] of 20. In addition, the Optimal dose in assay [4] turned out to be 116 mg/kg. Also, the ILS entry in assay [5] was “inactive”.

Compound `Cl.c1ccc(CCCNCc2ccc3ccc4cccc5ccc2c3c45)cc1` registered an LD20 in assay [1] of 300. The Optimal dose in assay [4] turned out to be 300 mg/kg. In addition, the ILS result in assay [5] is “inactive”.

As to `Cl.NCCCCNCc1ccc2ccc3cccc4ccc1c2c34`, in assay [1], the LD20 is 28. Also, in assay [4], the Optimal dose is 19 mg/kg. Moreover, the ILS entry in assay [5] was “inactive”.

In the case of `COCCNCc1ccc2ccc3cccc4ccc1c2c34.Cl`, the LD20 in assay [1] is on record as 200. In assay [4], this compound had an Optimal dose of 133 mg/kg. Besides, the ILS result in assay [5] was “inactive”.

For `Cl.OCC(NCc1ccc2ccc3cccc4ccc1c2c34)c1ccccc1` (stereo unspecified), in assay [1], the LD20 is listed as 675. The compound also displayed an Optimal dose in assay [4] of 675 mg/kg. For the same compound, in assay [5], the ILS entry is “inactive”.

As for `Cl.c1ccc(CCNCc2ccc3ccc4cccc5ccc2c3c45)cc1`, the LD20 in assay [1] is given as 335. Besides, in assay [4], the Optimal dose was 335 mg/kg. Also, in assay [5], the ILS entry is “inactive”.

Turning to `Cl.OCCCCNCc1ccc2ccc3cccc4ccc1c2c34`, the LD20 in assay [1] stood at 208. This compound showed an Optimal dose in assay [4] of 139 mg/kg. For the same compound, in assay [5], the ILS entry was “inactive”.

For the compound `CC(C)(O)CNCc1ccc2ccc3cccc4ccc1c2c34.Cl`, the LD20 in assay [1] stood at 220. For the same compound, the Optimal dose in assay [2] stood at 330 mg/kg. Moreover, the ILS result in assay [5] is “inactive”.

Turning to `Cl.OCC(NCc1ccc2ccc3cccc4ccc1c2c34)C(O)c1ccccc1` (stereo unspecified), the LD20 in assay [1] was found to be 675. The compound also showed an Optimal dose in assay [4] of 1013 mg/kg. Further, the ILS entry in assay [5] was “inactive”.

In turn, `Cl.OCCN(CCO)CCCNCc1ccc2ccc3cccc4ccc1c2c34` displayed an LD20 in assay [1] of 96. For the same compound, the Optimal dose in assay [4] worked out at 64 mg/kg. The ILS entry in assay [5] is “inactive”.

Compound `CCC(C)C(CO)NCc1ccc2ccc3cccc4ccc1c2c34.Cl` (stereo unspecified) came in with an LD20 in assay [1] of 675. Moreover, the Optimal dose in assay [4] stood at 675 mg/kg. Besides, the ILS result in assay [5] was “inactive”.

Consider `CCC(COC(C)=O)(COC(C)=O)NCc1ccc2ccc3cccc4ccc1c2c34`, for which, in assay [1], the LD20 is reported as 675. Besides, the Optimal dose in assay [4] was determined as 303 mg/kg. Further, in assay [3], the increase in life span (ILS) is on record as 40%.

In assay [1], `Cl.c1ccc(NCCNCc2ccc3ccc4cccc5ccc2c3c45)cc1` showed an LD20 of 300. This compound also gave an Optimal dose in assay [4] of 200 mg/kg. For the same compound, the ILS entry in assay [5] was “inactive”.

Turning to `CC1(NCc2ccc3ccc4cccc5ccc2c3c45)COC(C)(C)OC1.Cl`, in assay [1], the LD20 stood at 675. The same compound gave an Optimal dose in assay [4] of 675 mg/kg. The ILS result in assay [5] was “inactive”.

Consider `Cl.c1cc2ccc3ccc(CNCCCNC4CCCCC4)c4ccc(c1)c2c34`, for which the LD20 in assay [1] is on record as 134. The Optimal dose in assay [4] is 200 mg/kg. For the same compound, the ILS result in assay [5] was “inactive”.

In turn, `CCN(CC)Cc1ccc2ccc3cccc4ccc1c2c34.Cl` registered an LD20 in assay [1] of 452. Further, the Optimal dose in assay [4] is 452 mg/kg. Besides, in assay [5], the ILS entry was “inactive”.

Regarding `CC(O)CNCCNCc1ccc2ccc3cccc4ccc1c2c34.Cl` (stereo unspecified), the LD20 in assay [1] was determined as 150. The Optimal dose in assay [4] came to 150 mg/kg. The ILS result in assay [5] was “inactive”.

`CC(CO)(CO)NCCCc1ccc2ccc3cccc4ccc1c2c34.Cl` displayed an LD20 in assay [1] of 67.5. For the same compound, the Optimal dose in assay [4] worked out at 100 mg/kg. In assay [5], the ILS result was “inactive”.

Regarding `Cl.Clc1ccc(CNCc2ccc3ccc4cccc5ccc2c3c45)cc1Cl`, in assay [1], the LD20 worked out at 400. In assay [4], this compound came in with an Optimal dose of 900 mg/kg. Besides, the ILS entry in assay [5] was “inactive”.

In turn, `Cl.c1ccc(CCCCNCc2ccc3ccc4cccc5ccc2c3c45)cc1` displayed an LD20 in assay [1] of 130. This compound gave an Optimal dose in assay [4] of 88 mg/kg. Also, in assay [5], the ILS entry was “inactive”.

Compound `CCCCCC(CO)(CO)NCc1ccc2ccc3cccc4ccc1c2c34.Cl` came in with an LD20 in assay [1] of 675. Besides, in assay [4], the Optimal dose was 675 mg/kg. Further, the ILS entry in assay [5] was “inactive”.
